This is an account of results in ChEMBL document CHEMBL4765446, “Synthesis of ticagrelor analogues belonging to 1,2,3-triazolo[4,5-d]pyrimidines and study of their antiplatelet and antibacterial activity” (2020).

The test system of one assay is Plasma. The experiment in a line: Antiplatelet activity in human platelet-rich plasma assessed as inhibition of ADP-induced platelet aggregation at 1.8 uM preincubated for 10 mins followed by ADP addition and measured for 10 mins by light transmission aggregometry relative to control. The note with it: time 20 min. It counts as functional. A digest of the protocol: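 Citrated (3.2%) venous blood from drug-free healthy volunteers aged 20–40 years; PRP from 100 × g 15 min spin, adjusted to 250000/µl with autologous PPP (800 × g 15 min). Compound or vehicle (1% DMSO) preincubated 10 min, then stirring at 1200 rpm, 37 °C, and ADP 10 µM added. Aggregation followed 10 min; AUC expressed as fold-inhibition vs vehicle, mean ± S.D., n = 4–21 donors, Wilcoxon paired test.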

The next assay relates to Staphylococcus aureus. The experiment in a line: Antibacterial activity against methicillin-resistant Staphylococcus aureus BAA-1556 by broth microdilution method. In kind it is functional. A digest of the protocol:
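Single colony from Brain Heart Infusion agar grown overnight in BHI broth, aerobic, 37 °C, 190 rpm. Diluted 100-fold in Mueller-Hinton broth, grown to exponential phase. About 5.10^5 CFU/ml then incubated with or without a range of concentrations, vehicle 1% DMSO. Growth read as OD600. MIC per EUCAST is the lowest concentration with no visible growth, i.e. ΔOD600 versus blank (medium + 1% DMSO) equal to zero.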
For orientation: In broth dilution the organism is exposed to a series of concentrations in liquid medium.

Values after ≈ are worked out from the molar mass of the structure shown.

As a reminder, the MIC is the least concentration at which growth counts as inhibited. For the compound `CCCSc1nc(N[C@@H]2C[C@H]2c2ccc(F)c(F)c2)c2nnn([C@@H]3C[C@H](O)[C@@H](O)[C@H]3O)c2n1`, the “fold change (FC)” value in the assay with Plasma worked out at 4.8. In addition, the lowest concentration to inhibit growth in the assay with Staphylococcus aureus (MIC) was 25 µM (≈ 12 µg/mL).

With `CCCSc1nc(NCCc2ccc(F)c(F)c2)c2nnn([C@@H]3C[C@H](OCCO)[C@@H](O)[C@H]3O)c2n1`, in the assay on Plasma, the “fold change (FC)” value stood at 1.1. This compound also registered an MIC against Staphylococcus aureus above 200 µM.

Consider `CCCSc1nc(NC2CC2)c2nnn([C@@H]3C[C@H](OCCO)[C@@H](O)[C@H]3O)c2n1`, for which the “fold change (FC)” value in the assay on Plasma is reported as 2.6. Also, the MIC against Staphylococcus aureus is above 200 µM.

As to `C[C@@H](O)CSc1nc(N[C@@H]2C[C@H]2c2ccc(F)c(F)c2)c2nnn([C@@H]3C[C@H](O)[C@@H](O)[C@H]3O)c2n1`, in the assay with Plasma, the “fold change (FC)” value came out at 6.2. Also, in the assay on Staphylococcus aureus, the MIC was above 200 µM.

Regarding `CCSc1nc(N[C@@H]2C[C@H]2c2ccc(F)c(F)c2)c2nnn(CC)c2n1`, in the assay on Plasma, the “fold change (FC)” value was 0.91. The compound further showed an MIC in the assay on Staphylococcus aureus above 200 µM.

As to `O[C@@H]1[C@H](O)[C@@H](O)C[C@H]1n1nnc2c(N[C@@H]3C[C@H]3c3ccc(F)c(F)c3)nc(Cl)nc21`, in the assay with Plasma, the “fold change (FC)” value stood at 1.1. In addition, the MIC in the assay on Staphylococcus aureus was above 200 µM.

For the compound `CCSc1nc(N[C@@H]2C[C@H]2c2ccc(F)c(F)c2)c2nnn(C)c2n1`, in the assay on Plasma, the “fold change (FC)” value came to 0.97. This compound also displayed an MIC against Staphylococcus aureus above 200 µM.

Take `C[C@H](O)CSc1nc(N[C@@H]2C[C@H]2c2ccc(F)c(F)c2)c2nnn([C@@H]3C[C@H](O)[C@@H](O)[C@H]3O)c2n1`: the “fold change (FC)” value in the assay with Plasma stood at 2. The compound further returned an MIC against Staphylococcus aureus above 200 µM.

For `CC(O)CSc1nc(N)c2nnn([C@@H]3C[C@H](O)[C@@H](O)[C@H]3O)c2n1` (stereo partly specified), the “fold change (FC)” value in the assay with Plasma was determined as 1. This compound also displayed an MIC in the assay on Staphylococcus aureus above 200 µM.

Take `CCCSc1nc(N[C@@H]2C[C@H]2c2ccc(F)c(F)c2)c2nnn(C3CCCC3)c2n1`: in the assay with Plasma, the “fold change (FC)” value is 1. Further, the MIC against Staphylococcus aureus was above 200 µM.

With `CCCSc1nc(N[C@@H]2C[C@H]2c2ccc(F)c(F)c2)c2nnn(CC)c2n1`, in the assay with Plasma, the “fold change (FC)” value came to 0.97. Also, the MIC against Staphylococcus aureus was above 200 µM.

Regarding `O[C@@H]1[C@H](O)[C@@H](O)C[C@H]1n1nnc2c(N[C@@H]3C[C@H]3c3ccc(F)c(F)c3)ncnc21`, in the assay with Plasma, the “fold change (FC)” value was determined as 1. This compound returned an MIC against Staphylococcus aureus above 200 µM.

Regarding `CSc1nc(N[C@@H]2C[C@H]2c2ccc(F)c(F)c2)c2nnn(C)c2n1`, in the assay with Plasma, the “fold change (FC)” value is 0.94. Further, the MIC with Staphylococcus aureus is above 200 µM.

As for `CCCSc1nc(N[C@@H]2C[C@H]2c2ccc(F)c(F)c2)c2nnn(C)c2n1`, the “fold change (FC)” value with Plasma amounted to 1.08. The MIC with Staphylococcus aureus is above 200 µM.

On to `CCCSc1nc(N)c2nnn([C@@H]3C[C@H](OCCO)[C@@H](O)[C@H]3O)c2n1`, for which the “fold change (FC)” value in the assay with Plasma was 1.1. The compound further gave an MIC with Staphylococcus aureus above 200 µM.

Turning to `CCCSc1nc(N[C@@H]2C[C@H]2c2ccc(F)c(F)c2)c2nnn([C@@H]3C[C@H](OCCO)[C@@H](O)[C@H]3O)c2n1` [TICAGRELOR], in the assay with Plasma, the “fold change (FC)” value came to 4.3. The compound also yielded an MIC in the assay on Staphylococcus aureus of 25 µM (≈ 13.1 µg/mL).

Turning to `CCn1nnc2c(N[C@@H]3C[C@H]3c3ccc(F)c(F)c3)nc(SC)nc21`, the “fold change (FC)” value in the assay with Plasma was 0.87. In addition, the MIC against Staphylococcus aureus was above 200 µM.

On to `Nc1nc(SCCCO)nc2c1nnn2[C@@H]1C[C@H](O)[C@@H](O)[C@H]1O`, for which the “fold change (FC)” value in the assay on Plasma worked out at 1. Besides, in the assay on Staphylococcus aureus, the MIC was above 200 µM.

On to `CC(O)CSc1nc(N[C@@H]2C[C@H]2c2ccc(F)c(F)c2)c2nnn([C@@H]3C[C@H](OCCO)[C@@H](O)[C@H]3O)c2n1` (stereo partly specified), for which the “fold change (FC)” value with Plasma is recorded as 1.7. In the assay with Staphylococcus aureus, this compound yielded an MIC above 200 µM.

With `OCCCSc1nc(N[C@@H]2C[C@H]2c2ccc(F)c(F)c2)c2nnn([C@@H]3C[C@H](O)[C@@H](O)[C@H]3O)c2n1`, the “fold change (FC)” value with Plasma worked out at 2.7. The compound also displayed an MIC against Staphylococcus aureus above 200 µM.

Regarding `OCCCSc1nc(N[C@@H]2C[C@H]2c2ccc(F)c(F)c2)c2nnn([C@@H]3C[C@H](OCCO)[C@@H](O)[C@H]3O)c2n1`, the “fold change (FC)” value with Plasma is 1. This compound showed an MIC against Staphylococcus aureus above 200 µM.

Regarding `CCCSc1nc(N)c2nnn([C@@H]3C[C@H](O)[C@@H](O)[C@H]3O)c2n1`, in the assay with Plasma, the “fold change (FC)” value was 1.1. In the assay on Staphylococcus aureus, the MIC was above 200 µM.

Regarding `CCCSc1nc(N[C@@H]2C[C@H]2c2ccccc2)c2nnn([C@@H]3C[C@H](OCCO)[C@@H](O)[C@H]3O)c2n1`, the “fold change (FC)” value in the assay with Plasma is recorded as 3.1. This compound also had an MIC against Staphylococcus aureus above 200 µM.
